Assay results published in article PMC3565064 (Analytical biochemistry, 2012).
Where two headings read alike, the source gives them in different places.

Tests used:
[1] = Self-aggregation of the peptide incubated alone; assay type: physicochemical
In short: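 The tagged peptide (20 μM) without Aβ was incubated at 37 °C. DPV was run in 100 mM phosphate/50 mM KClO₄, pH 7.4. For AFM, aliquots of the incubated solution were cast on mica pretreated with 10 mM NiCl₂ for 15 min, rinsed with water and dried under nitrogen. They were imaged in tapping mode over 5 μm × 5 μm fields at the stated incubation times.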

Aβ(1–42) aggregates = Aβ(1–42) aggregates (Homo sapiens, UniProt P05067); assay type: binding; settings: for ka, pseudo-first-order rate constant: DPV current decay fit, 100 mM phosphate buffer/50 mM KClO4 pH 7.4, 37 °C, average of three replicates; for t1/2, half-life: from pseudo-first-order ka
In short: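 HFIP-pretreated, lyophilised Aβ(1–42) and the ferrocene-tagged peptide (20 μM) were dissolved in 100 mM phosphate/50 mM KClO₄, pH 7.4, at several peptide:Aβ ratios and held at 37 °C. DPV was recorded over 0–24 h (pulse amplitude 50 mV, width 50 ms, period 200 ms, sample width 17 ms). Points were averages of three replicates, and current–time curves were fitted to a pseudo-first-order rate law.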

[2] = cited from earlier work

Sequence of Aβ(1–42) aggregates (P05067 672-713 limits assumed): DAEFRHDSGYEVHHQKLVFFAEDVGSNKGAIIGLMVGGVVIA

| Substance | self-aggregation, AFM of the peptide alone ([1]; 20 μM Fc-KLVFFK6 incubated alone, AFM (Figure 4 row D)) | self-aggregation, DPV current of the peptide alone ([1]; 20 μM Fc-KLVFFK6 without Aβ(1–42), 100 mM phosphate buffer/50 mM KClO4 pH 7.4, 37 °C, 24 h, steady DPV current) | ka, pseudo-first-order rate constant (Aβ(1–42) aggregates; [Fc-KLVFFK6]:[Aβ(1–42)] 1:0.25, 20 μM Fc-KLVFFK6) | t1/2, half-life (Aβ(1–42) aggregates; [Fc-KLVFFK6]:[Aβ(1–42)] 1:0.25) | ka, pseudo-first-order rate constant (Aβ(1–42) aggregates; [Fc-KLVFFK6]:[Aβ(1–42)] 1:0.5, 20 μM Fc-KLVFFK6) | t1/2, half-life (Aβ(1–42) aggregates; [Fc-KLVFFK6]:[Aβ(1–42)] 1:0.5) | ka, pseudo-first-order rate constant (Aβ(1–42) aggregates; [Fc-KLVFFK6]:[Aβ(1–42)] 1:1, 20 μM Fc-KLVFFK6) | t1/2, half-life (Aβ(1–42) aggregates; [Fc-KLVFFK6]:[Aβ(1–42)] 1:1) | ka, pseudo-first-order rate constant (Aβ(1–42) aggregates; [Fc-KLVFFK6]:[Aβ(1–42)] 1:2, 20 μM Fc-KLVFFK6) | t1/2, half-life (Aβ(1–42) aggregates; [Fc-KLVFFK6]:[Aβ(1–42)] 1:2) | ka, pseudo-first-order rate constant (Aβ(1–42) aggregates; [Fc-KLVFFK6]:[Aβ(1–42)] 1:4, 20 μM Fc-KLVFFK6) | incubation time at which the DPV current reaches a plateau (Aβ(1–42) aggregates; all stoichiometric ratios, 20 μM Fc-KLVFFK6, 37 °C) | half-life of the conjugate formed between Fc-KLVFFK6 and the Aβ(1–42) aggregates (Aβ(1–42) aggregates; over all stoichiometric ratios of Table 1) | self-aggregation [2] |
| --- | --- | --- | --- | --- | --- | --- | --- | --- | --- | --- | --- | --- | --- | --- |
| Fc-KLVFFK6 | does not self-aggregate when incubated alone | does not undergo self-aggregation | (1.49 ± 0.15) × 10^−4 s^−1 | 1.2919 h | (1.43 ± 0.08) × 10 ^−4 s^−1 | 1.3462 h | (1.26 ± 0.07) × 10 ^−4 s^−1 | 1.5278 h | (1.71 ± 0.05) × 10^−4 s^−1 | 1.1257 h | (1.89 ± 0.05) × 10^−4 s^−1 | about 6 h | 1.2632 ± 0.1961 h |  |
| KLVFF |  |  |  |  |  |  |  |  |  |  |  |  |  | known to self-aggregate |
